According to ChEMBL document CHEMBL1154983, “Arylpiperazine-containing pyrrole 3-carboxamide derivatives targeting serotonin 5-HT(2A), 5-HT(2C), and the serotonin transporter as a potential antidepressant” (Bioorg Med Chem Lett, 2010):
One block for each compound: values may come before it. Active and inactive are the calls of the source. The rule behind the calls is not given here.

Experiments:
[1] = target: T1, 5-hydroxytryptamine receptor 2C (Homo sapiens, UniProt P28335); assay: Displacement of [3H]mesulergine from human recombinant 5-HT2C receptor expressed in CHO-K1 cells after 60 mins by rapid filtration assay; assay type: cell-based
T1 sequence (P28335 whole entry): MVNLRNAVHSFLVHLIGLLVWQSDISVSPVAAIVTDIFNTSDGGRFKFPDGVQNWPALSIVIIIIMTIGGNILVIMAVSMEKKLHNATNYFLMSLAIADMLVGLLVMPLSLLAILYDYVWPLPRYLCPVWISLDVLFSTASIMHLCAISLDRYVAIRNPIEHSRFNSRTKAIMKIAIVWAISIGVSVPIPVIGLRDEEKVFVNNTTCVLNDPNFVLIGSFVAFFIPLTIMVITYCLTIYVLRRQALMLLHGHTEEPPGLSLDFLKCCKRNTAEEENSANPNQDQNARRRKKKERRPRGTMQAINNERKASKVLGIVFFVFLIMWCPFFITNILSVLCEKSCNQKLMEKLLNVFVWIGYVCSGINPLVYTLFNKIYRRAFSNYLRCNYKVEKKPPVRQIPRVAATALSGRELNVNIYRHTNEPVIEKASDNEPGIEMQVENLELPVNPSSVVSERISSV
How it was run: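 Frozen membranes were from CHO-K1 cells stably expressing human recombinant 5-HT2C, with 1.4 nM [3H]mesulergine. Buffer was 50 mM Tris–HCl pH 7.4, 4 mM CaCl2 and 0.1% ascorbic acid, with methiothepin for nonspecific binding. Incubation ran 60 min at 27 °C, stopped by rapid filtration through 0.5% PEI-presoaked glass-fibre filters.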

[2] = target: 5-hydroxytryptamine receptor 2A (Homo sapiens, UniProt P28223); assay: Displacement of [3H]ketanserin from human recombinant 5-HT2A receptor expressed in CHO-K1 cells after 60 mins; assay type: cell-based
Sequence of 5-hydroxytryptamine receptor 2A (P28223 whole entry): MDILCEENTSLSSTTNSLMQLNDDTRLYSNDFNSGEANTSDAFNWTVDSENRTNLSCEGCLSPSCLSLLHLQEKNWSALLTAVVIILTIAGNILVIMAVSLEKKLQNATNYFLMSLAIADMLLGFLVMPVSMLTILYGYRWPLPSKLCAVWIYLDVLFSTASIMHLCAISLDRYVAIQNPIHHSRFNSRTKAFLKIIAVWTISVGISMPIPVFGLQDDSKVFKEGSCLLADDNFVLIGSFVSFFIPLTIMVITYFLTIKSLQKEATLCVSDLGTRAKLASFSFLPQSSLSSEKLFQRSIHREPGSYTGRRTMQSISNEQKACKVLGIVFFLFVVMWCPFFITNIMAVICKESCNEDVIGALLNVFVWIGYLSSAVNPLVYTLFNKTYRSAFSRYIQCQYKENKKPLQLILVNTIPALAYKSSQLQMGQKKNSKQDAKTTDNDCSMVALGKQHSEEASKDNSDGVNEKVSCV
How it was run: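 Membranes were from CHO-K1 cells stably expressing 5-HT2A. Radioligand was at 1 nM, with mianserin defining nonspecific binding. Incubation ran 60 min at 27 °C in 50 mM Tris–HCl pH 7.4 with 4 mM CaCl2 and 0.1% ascorbic acid. Harvesting was by filtration through glass-fibre filters presoaked in 0.5% PEI.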

[3] = target: Sodium-dependent serotonin transporter (Homo sapiens, UniProt P31645); assay: Displacement of [3H]imipramine from human SERT expressed in HEK293 cells after 30 mins by rapid filtration assay; assay type: cell-based
Sequence of Sodium-dependent serotonin transporter (P31645 whole entry): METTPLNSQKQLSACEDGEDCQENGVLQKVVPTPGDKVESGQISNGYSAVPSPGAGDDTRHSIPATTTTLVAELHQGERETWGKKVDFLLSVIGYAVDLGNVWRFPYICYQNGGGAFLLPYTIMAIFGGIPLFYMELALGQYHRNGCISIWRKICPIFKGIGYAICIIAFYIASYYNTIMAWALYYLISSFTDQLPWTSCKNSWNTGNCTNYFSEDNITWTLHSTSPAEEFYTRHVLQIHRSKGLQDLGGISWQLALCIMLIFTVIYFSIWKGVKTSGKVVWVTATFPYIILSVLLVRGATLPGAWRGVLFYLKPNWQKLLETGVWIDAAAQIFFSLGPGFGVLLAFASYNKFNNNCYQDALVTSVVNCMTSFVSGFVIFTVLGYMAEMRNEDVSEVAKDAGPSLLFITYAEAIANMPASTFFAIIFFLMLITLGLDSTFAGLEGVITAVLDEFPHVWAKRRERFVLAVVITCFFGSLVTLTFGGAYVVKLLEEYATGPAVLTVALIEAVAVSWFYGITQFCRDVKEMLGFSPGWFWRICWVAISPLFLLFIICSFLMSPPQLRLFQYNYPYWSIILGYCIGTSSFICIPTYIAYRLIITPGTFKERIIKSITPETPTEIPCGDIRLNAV
How it was run: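 Frozen membranes were from HEK293 cells expressing human SERT, with 4 nM [3H]imipramine in 50 mM Tris–HCl pH 7.4, 120 mM NaCl and 5 mM KCl. Unlabelled imipramine defined nonspecific binding. Incubation ran 30 min at 27 °C, terminated by rapid filtration through 0.5% PEI-presoaked glass-fibre filters.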

[4] = target: 5-hydroxytryptamine receptor 7 (Homo sapiens, UniProt P34969); assay: Inhibition of 5HT7 receptor
Sequence of 5-hydroxytryptamine receptor 7 (P34969 whole entry): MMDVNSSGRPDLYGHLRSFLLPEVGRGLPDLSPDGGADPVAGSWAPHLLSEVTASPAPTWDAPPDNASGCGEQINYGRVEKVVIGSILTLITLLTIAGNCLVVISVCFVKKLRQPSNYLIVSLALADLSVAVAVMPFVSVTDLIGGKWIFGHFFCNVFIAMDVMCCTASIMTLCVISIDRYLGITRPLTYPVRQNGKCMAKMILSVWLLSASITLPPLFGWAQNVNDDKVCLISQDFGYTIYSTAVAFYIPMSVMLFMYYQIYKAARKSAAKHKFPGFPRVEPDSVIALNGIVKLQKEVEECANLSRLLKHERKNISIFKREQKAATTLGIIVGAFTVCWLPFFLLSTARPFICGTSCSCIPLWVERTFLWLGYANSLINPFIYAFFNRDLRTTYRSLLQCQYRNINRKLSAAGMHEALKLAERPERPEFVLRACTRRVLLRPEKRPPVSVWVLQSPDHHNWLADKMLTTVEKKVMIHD

Mus musculus [5] = assay: Antidepressant activity in mouse assessed as decrease in duration of immobility at 50 mg/kg, po during final 5 mins of the 6 mins session by forced swimming test; assay type: functional, organism-based; set-up: dose 50 mg/kg
How it was run: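 Mice swim for 10 min in a 25-cm glass cylinder (10 cm diameter) holding 15 cm of water at 23 ± 1 °C. They are retested 24 h later for 6 min. Compound is suspended in 3% Tween 80 and given orally 60 min before the test. Total immobility time (floating upright, only small head-keeping movements) is scored over the last 5 min. Means ± S.E.M.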

Mus musculus [6] = assay: Antidepressant activity in mouse assessed as decrease in duration of immobility at 100 mg/kg, po during final 5 mins of the 6 mins session by forced swimming test; assay type: functional
How it was run: (§1)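 Mice swam 10 min in a 25-cm glass cylinder (10 cm diameter) holding 15 cm of water at 23 1 °C. Twenty-four hours later, drug was given po 60 min before retesting. Immobility (floating upright with only small movements keeping head above water) was totalled over the last 5 min of the 6-min test.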

Mus musculus [7] = assay: Antidepressant activity in mouse assessed as decrease in duration of immobility at 10 mg/kg, po during final 5 mins of the 6 mins session by forced swimming test; assay type: functional; how it was run: as §1
[8] = Cmax in rat at 5 mg/kg, po; assay type: ADME, organism-based; set-up: dose 5 mg/kg, route oral; details: in vivo
How it was run: (§2)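 Rats dosed once with the HCl salt, either i.v. at 1 mg/kg (n = 2 or 3) or orally at 5 mg/kg (n = 3). Plasma and brain levels were followed to derive Cmax, Clast, Tmax, t1/2, AUC, dose-normalised AUC, oral bioavailability (F) and the brain/plasma ratio.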

Rattus norvegicus [9] = assay: Oral bioavailability in rat at 5 mg/kg; assay type: ADME, organism-based; details: in vivo; how it was run: as §2
Rattus norvegicus [10] = assay: Dose normalized AUC (0 to infinity) in rat at 1 mg/kg, iv; assay type: ADME, organism-based; set-up: dose 1 mg/kg, route intravenous; details: in vivo; how it was run: as §2
Rattus norvegicus [11] = assay: Dose normalized AUCirlf in rat at 5 mg/kg, po; assay type: ADME, organism-based; set-up: dose 5 mg/kg, route oral; details: in vivo; how it was run: as §2
[12] = Ratio of drug level in brain to plasma in rat; assay type: ADME, cell-free; how it was run: as §2
[13] = AUC in rat plasma; assay type: ADME, cell-free; how it was run: as §2
[14] = Cmax in rat plasma; assay type: ADME, organism-based; how it was run: as §2
[15] = Tmax in rat plasma; assay type: ADME, cell-free; how it was run: as §2
[16] = AUC in rat brain; assay type: ADME, tissue-based; how it was run: as §2
[17] = Elimination half life in rat at 5 mg/kg, po; assay type: ADME, organism-based; set-up: dose 5 mg/kg, route oral; details: in vivo, read-out: beta t1/2 (converted); how it was run: as §2
Brain = assay: Clast in rat brain; assay type: ADME, tissue-based; details: in vivo; how it was run: as §2
[18] = Half life in rat brain; assay type: ADME, tissue-based; how it was run: as §2
Rattus norvegicus [19] = assay: Clast in rat at 1 mg/kg, iv; assay type: ADME, organism-based; set-up: dose 1 mg/kg, route intravenous; details: in vivo; how it was run: as §2
Plasma = assay: Clast in rat plasma; assay type: ADME, cell-free; how it was run: as §2
[20] = Half life in rat at 1 mg/kg, iv; assay type: ADME, organism-based; set-up: dose 1 mg/kg, route intravenous; details: in vivo; how it was run: as §2
[21] = Cmax in rat at 1 mg/kg, iv; assay type: ADME, organism-based; set-up: dose 1 mg/kg, route intravenous; details: in vivo; how it was run: as §2
Rattus norvegicus [22] = assay: Clast in rat at 5 mg/kg, po; assay type: ADME, organism-based; set-up: dose 5 mg/kg, route oral; details: in vivo; how it was run: as §2
[23] = Tmax in rat at 5 mg/kg, po; assay type: ADME, organism-based; set-up: dose 5 mg/kg, route oral; details: in vivo; how it was run: as §2
Rattus norvegicus [24] = assay: AUC (0 to infinity) in rat at 1 mg/kg, iv; assay type: ADME, organism-based, Plasma; set-up: time infinity, dose 1 mg/kg, route intravenous; details: in vivo; how it was run: as §2
[25] = Tmax in rat brain; assay type: ADME, tissue-based; how it was run: as §2
[26] = Half life in rat plasma; assay type: ADME, cell-free; how it was run: as §2
[27] = Cmax in rat brain; assay type: ADME, organism-based; how it was run: as §2

IC50 [1]: 448 nM
IC50 [2]: 441 nM
IC50 [3]: 110 nM
SMILES: Cc1c(C(=O)NCCCN2CCN(c3cccc(Cl)c3)CC2)cc(-c2ccccc2)n1N1CCCCC1

IC50 [4]: 524 nM
SMILES: Cc1c(C(=O)NCCCN2CCN(c3cccc(Cl)c3Cl)CC2)cc(-c2ccccc2)n1-c1ccc(F)cc1

IC50 [4]: 493 nM
SMILES: Cc1c(C(=O)NCCCN2CCN(c3cccc(Cl)c3Cl)CC2)cc(-c2ccccc2)n1N1CCCCC1
Activity (Mus musculus [6]): Active
Activity (Mus musculus [7]): inactive

Cmax [8]: 245 ng/mL
F (Rattus norvegicus [9]): 61.03%
AUC/dose (Rattus norvegicus [10]): 20.945 µg·min/mL
AUC/dose (Rattus norvegicus [11]): 12.783 µg·min/mL
Kp [12]: 46
AUC [13]: 538 ng·h/mL
Cmax [14]: 190 ng/mL
Tmax [15]: 2 h
AUC [16]: 247 ng·h/mL
half-life [17]: 2.52 h
Clast (Brain): 60 ng/mL
half-life [18]: 3.42 h
Clast (Rattus norvegicus [19]): 4 ng/mL
Clast (Plasma): 100 ng/mL
half-life [20]: 1.76 h
Cmax [21]: 690 ng/mL
Clast (Rattus norvegicus [22]): 1 ng/mL
Tmax [23]: 1.17 h
AUC (Rattus norvegicus [24]): 20.945 µg·min/mL
Tmax [25]: 2 h
half-life [26]: 1.97 h
Cmax [27]: 90 ng/mL
SMILES: Cc1[nH]c(-c2ccccc2)cc1C(=O)NCCCN1CCN(c2cccc(Cl)c2Cl)CC1.Cl

IC50 [1]: 417 nM
IC50 [2]: 133 nM
IC50 [3]: 92 nM
SMILES: Cc1cccc(N2CCN(CCCNC(=O)c3cc(-c4ccccc4)n(N4CCCCC4)c3C)CC2)c1C

The remaining lines, values behind:

SMILES: CCn1c(-c2ccccc2)cc(C(=O)NCCCN2CCN(c3cccc(C)c3C)CC2)c1C
Activity (Mus musculus [5]): Active

SMILES: Cc1[nH]c(-c2ccccc2)cc1C(=O)NCCCN1CCN(c2cccc(Cl)c2Cl)CC1
Activity (Mus musculus [6]): Active
Activity (Mus musculus [7]): inactive

SMILES: CCn1c(-c2ccccc2)cc(C(=O)NCCCN2CCN(c3cccc(Cl)c3)CC2)c1C
Activity (Mus musculus [6]): inactive

SMILES: Cc1cccc(N2CCN(CCCNC(=O)c3cc(-c4ccccc4)n(C)c3C)CC2)c1C
Activity (Mus musculus [5]): Active
